One compound from ChEMBL document CHEMBL5390295, “Isolinderalactone Ameliorates the Pathology of Alzheimer's Disease by Inhibiting the JNK Signaling Pathway” (2023) can be followed below.

Experiment [1] relates to PC-12. Kind of experiment: Neuroprotective activity against in Abeta1-42 induced rat PC12 cells assessed as effect on P38MAPK protein level at 10 uM preincubated for 3 hrs followed by Abeta1-42 induction and measured after 24 hrs by Western blot analysis. The class given is functional, cell-based. The note with it: time 27.0 hrs. In short, it runs like this:
(§1)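 Aβ1–42 challenge in PC12 cells was 10 μM for 24 h after 3 h pretreatment at 10 μM. SP600125 (1.25 μM) was added 0.5 h before pretreatment where used. Cells were lysed in RIPA and protein measured by BCA. Blotting used PVDF transfer, 5% BSA/TBST block for 2 h, primaries 1:1000 overnight at 4 °C, and HRP secondary for 2 h. Bcl-2/Bax ratio and band intensities were quantified.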
On the technique in general: A western blot detects proteins with antibodies after separation by electrophoresis.

The subject of experiment [2] is Mus musculus. Kind of experiment: Anti-alzheimer activity in hippocampus of APP/PS1 dE9 double transgenic mouse model assessed as decrease in the level of caspase-3 activation at 10 mg/kg, ip administered once daily for 30 consecutive days by Western blot analysis. Format: functional, organism-based. As to conditions: time 30.0 day. In short, it runs like this: (§2)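 Hippocampal homogenates from dosed APP/PS1 mice were extracted in RIPA and protein measured by BCA. Samples were run by SDS electrophoresis, transferred to 0.22 μm PVDF for 90 min, blocked with 5% BSA in TBST for 2 h at RT, and probed with primaries 1:1000 overnight at 4 °C. HRP secondary was applied for 2 h at RT.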

The subject of experiment [3] is PC-12. In words: Neuroprotective activity against Abeta1-42 induced rat PC12 cells assessed as decrease in JNK phosphorylation level at 10 uM preincubated for 3 hrs followed by Abeta1-42 induction and measured after 24 hrs by Western blot analysis. Format: functional, cell-based. As to conditions: time 27.0 hrs. In short, it runs like this:
as §1

For experiment [4], the system named is Mus musculus. Kind of experiment: Anti-alzheimer activity against APP/PS1 dE9 double transgenic mouse model assessed as improvement in exploratory behavior at 1 to 10 mg/kg, ip administered once daily for 30 consecutive days measured on day 1 by novel object recognition test. The class given is functional, organism-based. The note with it: dose 1-10 mg/kg, time 31.0 day. In short, it runs like this: (§3)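 Same mouse cohort and ip PBS dosing schedule (1 or 10 mg/kg; donepezil 5 mg/kg). Novel object recognition: two objects, 5 min session, with exploration frequency and duration scored within 2–3 cm of objects. After 24 h one object was replaced by a novel object and a second 5 min session was recorded.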

Experiment [5] concerns PC-12. In words: Neuroprotective activity in rat PC12 cells assessed as reversal of Abeta1-42 induced caspase-3 activation at 10 uM preincubated for 3 hrs followed by Abeta1-42 induction and measured after 24 hrs by Western blot analysis. The class given is functional, cell-based. The note with it: time 27.0 hrs. In short, it runs like this:
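PC12 cells (DMEM, 10% FBS, 37 °C, 5% CO2) pretreated 3 h, then given 10 μM Aβ1–42 oligomer (10 mM DMSO stock aged 7 days at 37 °C, diluted in medium) for 24 h. RIPA lysates were blotted on PVDF, blocked in 5% BSA/TBST, and probed overnight at 4 °C for cleaved caspase-3 (1:1000), then HRP secondary. Band intensity was quantified; mean ± SEM of three experiments.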

For experiment [6], the system named is Mus musculus. In words: Anti-alzheimer activity in hippocampus of APP/PS1 dE9 double transgenic mouse model assessed as increase in the level of Map2 at 10 mg/kg, ip administered once daily for 30 consecutive days by Western blot analysis. The class given is functional, organism-based. As to conditions: time 30.0 day. In short, it runs like this:
as §2

Experiment [7] deals with Mus musculus. Kind of experiment: Anti-alzheimer activity in hippocampus of APP/PS1 dE9 double transgenic mouse model assessed as increase in the level of Bcl-2 at 10 mg/kg, ip administered once daily for 30 consecutive days by Western blot analysis. The class given is functional, organism-based. The note with it: time 30.0 day. In short, it runs like this: as §2
The subject of experiment [8] is Mus musculus. In words: Anti-alzheimer activity in hippocampus of APP/PS1 dE9 double transgenic mouse model assessed as decrease in the level of Bax at 10 mg/kg, ip administered once daily for 30 consecutive days by Western blot analysis. Format: functional, organism-based. The note with it: time 30.0 day. In short, it runs like this:
as §2

In experiment [9] the test system is PC-12. In words: Neuroprotective activity against Abeta1-42 induced rat PC12 cells assessed as reduction in ROS level at 10 uM preincubated for 3 hrs followed by Abeta1-42 induction and measured after 24 hrs by y DCFH2-DA probe based analysis. Format: functional, cell-based. The note with it: time 27.0 hrs. In short, it runs like this:
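PC12 cells were pretreated 3 h at 10 μM, then given 10 μM Aβ1–42 for 24 h. Cells were loaded with DCFH-DA 10 μM in FBS-free DMEM for 30 min in the dark and washed. Fluorescence was read at Ex 488/Em 525 nm.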

Experiment [10] concerns PC-12. Kind of experiment: Neuroprotective activity against in Abeta1-42 induced rat PC12 cells assessed as effect on ERK protein level at 10 uM preincubated for 3 hrs followed by Abeta1-42 induction and measured after 24 hrs by Western blot analysis. The class given is functional, cell-based. As to conditions: time 27.0 hrs. In short, it runs like this: as §1
The subject of experiment [11] is Mus musculus. In words: Anti-alzheimer activity against APP/PS1 dE9 double transgenic mouse model assessed as decrease in escape latency at 10 mg/kg, ip administered once daily for 30 consecutive day measured on day 5 by morris water maze test. The class given is functional, organism-based. As to conditions: time 35.0 day. In short, it runs like this:
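Female APP/PS1 mice, 10 months old, about 30 g, 10 per group. Dosing was intraperitoneal in 1× PBS, once daily for one month (1 or 10 mg/kg test; 5 mg/kg donepezil). WT and untreated APP/PS1 controls got PBS. Morris water maze: training days 1–4, averaged escape latency. Day-5 probe trial ran 60 s with the platform removed, recording platform crossings and time per quadrant. Mean ± SEM.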

Experiment [12] relates to Mus musculus. In words: Anti-alzheimer activity against APP/PS1 dE9 double transgenic mouse model assessed as improvement in exploration time for novel object at 10 mg/kg, ip administered once daily for 30 consecutive days measured on day 2 by novel object recognition test. As to conditions: time 32.0 day. Format: functional, organism-based. In short, it runs like this: as §3

The subject of experiment [13] is Mus musculus. In words: Anti-alzheimer activity in hippocampus of APP/PS1 dE9 double transgenic mouse model assessed as reduction in APP/beta-amyloid level at 10 mg/kg, ip administered once daily for 30 consecutive days by Western blot analysis. Format: functional, organism-based. As to conditions: time 30.0 day. In short, it runs like this:
as §2

Experiment [14] concerns Mus musculus. In words: Anti-alzheimer activity in cortex of APP/PS1 dE9 double transgenic mouse model assessed as reduction in neuronal apoptosis at 1 to 10 mg/kg, ip administered once daily for 30 consecutive days by immunofluorescence analysis. The class given is functional, organism-based. As to conditions: dose 1-10 mg/kg, time 30.0 day. In short, it runs like this:
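Brains from dosed female APP/PS1 mice (10 months) were fixed in 4% paraformaldehyde at 4 °C for 24–48 h, taken through a sucrose gradient and OCT, and cut into 15 μm sections. Sections were permeabilized with 0.3% Triton X-100, blocked in 10% BSA for 1 h, and incubated with primary antibody overnight at 4 °C (1:200). Secondary was 1:500 for 1 h at 25 °C, with DAPI counterstain and confocal imaging, in triplicate.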

For experiment [15], the system named is PC-12. Kind of experiment: Neuroprotective activity against rat PC12 cells assessed as reversal of Abeta1-42 induced Bax expression at 10 uM preincubated for 3 hrs followed by Abeta1-42 induction and measured after 24 hrs by Western blot analysis. The class given is functional, cell-based. The note with it: time 27.0 hrs. In short, it runs like this:
as §1

Experiment [16] relates to PC-12. Kind of experiment: Induction of apoptosis in Abeta1-42 induced rat PC12 cells assessed as necrosis at 10 uM preincubated for 3 hrs followed by Abeta1-42 induction and measured after 24 hrs by Annexin V-FITC/PI staining based flow cytometry analysis (reference value: 0.0%). The class given is functional. As to conditions: time 27 hrs.

Activity calls are given as the source filed them. The rule behind the calls is not given here.

Regarding `C=C[C@@]1(C)Cc2occ(C)c2[C@@H]2OC(=O)C(=C)[C@@H]21` [ISOLINDERALACTONE], the result in the experiment on PC-12 [1] and in the experiment on PC-12 [10] was inactive. The outcome with Mus musculus [2], in the experiment with PC-12 [3], with Mus musculus [4], in the experiment on PC-12 [5], in the experiment with Mus musculus [6] and with Mus musculus [7] was Active. Besides, the outcome with Mus musculus [8], in the experiment on PC-12 [9], with Mus musculus [11], in the experiment with Mus musculus [12], with Mus musculus [13] and with Mus musculus [14] was Active. Also, the outcome with PC-12 [15] was Active. Besides, the Activity in the experiment with PC-12 [16] is 0%.
